This is an account of results in ChEMBL document CHEMBL2413031, “Synthesis and tubulin-binding properties of non-symmetrical click C5-curcuminoids” (Bioorg Med Chem, 2013).

Active and inactive are the calls of the source. The rule behind the calls is not given here.

Assay [1] concerns MeWo. The assay can be described thus: Cytotoxicity against human MeWo cells assessed as cell viability at 10 uM after 48 hrs by MTT assay relative to vehicle-treated control. As to conditions: read-out: Activity. Format: functional. In a few lines: (§1)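 MeWo melanoma cells (DMEM, 10% FBS, 2 mM L-glutamine, penicillin/streptomycin 100 µg/mL) grown 48 h with or without compound. Washed twice in Locke's solution (HEPES pH 7.6), then MTT 250 µg/mL for 90 min. Screening at 10 µM fixed concentration against untreated control. Concentration–response: mean + S.D. of 8–16 replicates from 4 separate experiments.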
For orientation: Tetrazolium dyes change colour on reduction, which living cells bring about.

In assay [2] the target is T1, Tubulin (Homo sapiens) (UniProt P68371+Q9H4B7+P0DPH7+P68366+Q13509+Q71U36+P04350+Q3ZCM7+P07437+P68363+Q9BQE3+Q6PEY2+Q13885+Q9BVA1+Q9BUF5). Description: Inhibition of alpha-tubulin polymerization in human MeWo cells at 3 X IC50 after 16 hrs by Western blot analysis in presence of paclitaxel. Format: cell-based. In a few lines: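 MeWo cells in flasks, treated 16 h at 3× IC50 or left untreated. Trypsinised and lysed 10 min at RT in hypotonic buffer (20 mM Tris-HCl pH 6.8, 1 mM MgCl2, 2 mM EGTA, 0.5% NP-40, protease inhibitors) containing paclitaxel. Equal protein centrifuged 13000 rpm, 15 min. Pellet (polymerized) and supernatant (free) α-tubulin compared by SDS-PAGE/western blot, chemiluminescence. Three experiments; CA-4 positive control.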
(In general: In western blotting, separated proteins are transferred to a membrane and probed.)

In assay [3] the target is T1, Tubulin (Homo sapiens). The assay can be described thus: Inhibition of alpha-tubulin polymerization in human MeWo cells at 3 X IC50 after 16 hrs by immunofluorescence microscopic analysis. The assay is classed as cell-based. Summed up: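 MeWo cells on glass coverslips, drug-treated at 3× IC50, 16 h per the legend (24 h in methods). Stained with anti-tubulin (1:1000, 20 min RT), Alexa 488 secondary and nuclear dye, imaged at 63× oil. Representative of three experiments.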

Assay [4] deals with MeWo. Description: Antitubulinic activity in human MeWo cells assessed as blockade in G2/M phase at 3 X IC50 after 16 hrs by propidium iodide staining-based FACS analysis. Format: functional, cell-based. Summed up: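 MeWo cells (DMEM, 10% FBS, 2 mM L-glutamine, pen/strep) exposed 16 h to vehicle or compound. Washed once in PBS, then fixed in ice-cold 30:70 PBS/EtOH and held at −20 °C before DNA-content flow cytometry. Histograms shown are representative of three separate experiments.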
A general note: Flow cytometry measures light scatter and fluorescence of single cells or particles in a stream.

Assay [5] can be described thus: Cytotoxicity against human SH-SY5Y cells assessed as cell viability after 48 hrs by MTT assay. Format: functional, cell-based. Summed up: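 SH-SY5Y neuroblastoma cells in 50% DMEM/50% F-12 with 10% FBS, treated 48 h across a concentration range. Viability by MTT: cells washed twice in Locke's solution (pH 7.6), then 90 min with MTT 250 µg/mL. Mean + S.D. of 8–16 replicates from 4 separate experiments.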

For assay [6], the system named is MeWo. Description: Cytotoxicity against human MeWo cells assessed as cell viability after 48 hrs by MTT assay. Format: functional, cell-based. Summed up:
as §1

As for `COc1cc(/C=C/c2cc(-c3ccccc3)[nH]n2)cc(OC)c1`, the viability at 10 µM in assay [1] is 90%.

As for `COc1cc(C(=O)/C=C(O)/C=C/c2ccc(O)cc2)ccc1O`, in assay [1], the viability at 10 µM came out at 98%.

For the molecule `COc1cc(/C=C/c2cc(-c3ccc(O)cc3)[nH]n2)ccc1O`, the viability at 10 µM in assay [1] was determined as 69%.

For the molecule `COc1cc(/C=C/c2cc(-c3ccccc3)[nH]n2)ccc1O`, the viability at 10 µM in assay [1] stood at 51%.

Usually IC50 stands for the concentration at which inhibition is half-maximal. As for `COc1cc(/C=C/c2cc(-c3ccc(O)c(OC)c3)[nH]n2)ccc1O`, the inhibition entry in assay [2] and in assay [3] was “Active” each time. In addition, the outcome in assay [4] was Active. The IC50 came out at 4 µM in assay [5] and 3.7 µM in assay [6]. Moreover, in assay [1], the viability at 10 µM was 36%.

Consider `Oc1ccc(/C=C/c2cc(-c3ccccc3)[nH]n2)cc1`, for which, in assay [1], the viability at 10 µM was 98%.

With `COc1cc(/C=C/c2cc(-c3ccc(O)cc3)[nH]n2)cc(OC)c1`, the inhibition entry in assay [2] and in assay [3] was “Active” each time. The outcome in assay [4] was Active. The IC50 came out at 10.6 µM in assay [5] and 5.7 µM in assay [6]. For the same molecule, the viability at 10 µM in assay [1] worked out at 38%.

On to `COc1cc(/C=C/C(O)=C/C(=O)c2ccccc2)cc(OC)c1OC`, for which the viability at 10 µM in assay [1] was 93%.

As to `COc1cc(/C=C/C(O)=C/C(=O)c2ccc(O)c(OC)c2)ccc1O`, the viability at 10 µM in assay [1] is 97%.

Turning to `COc1cc(/C=C/C(O)=C/C(=O)c2ccc(O)cc2)ccc1O`, the viability at 10 µM in assay [1] amounted to 89%.

With `COc1cc(/C=C/C(O)=C/C(=O)c2ccccc2)ccc1O`, the viability at 10 µM in assay [1] was 90%.

As for `COc1cc(/C=C/c2cc(-c3ccccc3)[nH]n2)cc(OC)c1OC`, the viability at 10 µM in assay [1] was determined as 89%.

Take `COc1ccc(/C=C/C(O)=C/C(=O)c2ccccc2)cc1`: in assay [1], the viability at 10 µM amounted to 90%.

In the case of `COc1cc(/C=C/c2cc(-c3ccc(O)cc3)[nH]n2)cc(OC)c1OC`, the viability at 10 µM in assay [1] came out at 85%.

On to `COc1cc(-c2cc(/C=C/c3cc(OC)c(OC)c(OC)c3)n[nH]2)ccc1O`, for which, in assay [1], the viability at 10 µM turned out to be 75%.

As to `COc1cc(C(=O)/C=C(O)/C=C/c2cc(OC)c(OC)c(OC)c2)ccc1O`, the viability at 10 µM in assay [1] was determined as 89%.

Turning to `COc1ccc(/C=C/c2cc(-c3ccccc3)[nH]n2)cc1`, the viability at 10 µM in assay [1] was 92%.

As for `Oc1ccc(/C=C/c2cc(-c3ccc(O)cc3)[nH]n2)cc1`, the viability at 10 µM in assay [1] came to 87%.

Consider `COc1ccc(/C=C/C(O)=C/C(=O)c2ccc(O)c(OC)c2)cc1`, for which the viability at 10 µM in assay [1] is 84%.

For the molecule `COc1cc(/C=C/C(O)=C/C(=O)c2ccccc2)cc(OC)c1`, the viability at 10 µM in assay [1] turned out to be 92%.

For `COc1ccc(/C=C/C(O)=C/C(=O)c2ccc(O)cc2)cc1`, in assay [1], the viability at 10 µM was determined as 93%.

Take `COc1cc(-c2cc(/C=C/c3ccc(O)cc3)n[nH]2)ccc1O`: the viability at 10 µM in assay [1] is 95%.

As for `COc1ccc(/C=C/c2cc(-c3ccc(O)c(OC)c3)[nH]n2)cc1`, in assay [1], the viability at 10 µM was 92%.

Regarding `COc1cc(/C=C/C(O)=C/C(=O)c2ccc(O)cc2)cc(OC)c1`, in assay [1], the viability at 10 µM worked out at 90%.

Turning to `COc1cccc(/C=C/c2cc(-c3ccc(O)c(OC)c3)[nH]n2)c1`, the inhibition result in assay [2] and in assay [3] was “Active” each time. The result in assay [4] was Active. The IC50 came to 10.6 µM in assay [5] and 3.6 µM in assay [6]. Further, in assay [1], the viability at 10 µM stood at 27%.

For the molecule `O=C(/C=C(O)/C=C/c1ccc(O)cc1)c1ccccc1`, the viability at 10 µM in assay [1] was found to be 90%.

Take `COc1cc(/C=C/c2cc(-c3ccc(O)c(OC)c3)[nH]n2)cc(OC)c1`: the inhibition entry in assay [2] and in assay [3] was “Active” throughout. The result in assay [4] was Active. Further, the IC50 in assay [5] was determined as 11.8 µM; in assay [6], 4.8 µM. Besides, the viability at 10 µM in assay [1] was 43%.

On to `COc1cc(/C=C/C(O)=C/C(=O)c2ccc(O)cc2)cc(OC)c1OC`, for which the viability at 10 µM in assay [1] came to 85%.

In the case of `COc1cc(/C=C/C(=O)CC(=O)/C=C/c2ccc(O)c(OC)c2)ccc1O` [CURCUMIN], the inhibition entry in assay [2] and in assay [3] was “Active” each time. The outcome in assay [4] was Active. In addition, the figures for the IC50 in assay [5] and in assay [6] were 11.4 µM and 35.5 µM, respectively. The viability at 10 µM in assay [1] was determined as 90%.

As for `COc1cc(/C=C/C(O)=C/C(=O)c2ccc(O)c(OC)c2)cc(OC)c1`, the viability at 10 µM in assay [1] turned out to be 88%.

On to `O=C(/C=C(O)/C=C/c1ccc(O)cc1)c1ccc(O)cc1`, for which the viability at 10 µM in assay [1] worked out at 77%.

Take `COc1ccc(/C=C/c2cc(-c3ccc(O)cc3)[nH]n2)cc1`: the viability at 10 µM in assay [1] was found to be 81%.
